According to ChEMBL document CHEMBL5331128, “Alicyclic Ring Size Variation of 4-Phenyl-2-naphthoic Acid Derivatives as P2Y14 Receptor Antagonists” (J Med Chem, 2023):
Activity calls are given as the source filed them.

Tests used:
[1] = Lipophilicity, log D of compound at pH 7.4 incubated for 20 hrs by HPLC analysis; type: physicochemical; conditions: buffer
[2] = Selectivity ratio, ratio of IC50 for displacement of fluorescent tracer 4-(4-(1-(4-(1-(6-(3-carboxylato-4-(3-iminio-3H-xanthen-9-yl)benzamido)hexyl)-4,5-dihydro-1H-pyrrol-3-yl)butyl)piperidin-1-ium-4-yl)phenyl)-7-(4-(trifluoromethyl)phenyl)-2-naphthoate from mouse P2Y14R stably expressed in human HEK293 cells to IC50 for displacement of fluorescent tracer 4-(4-(1-(4-(1-(6-(3-carboxylato-4-(3-iminio-3H-xanthen-9-yl)benzamido)hexyl)-4,5-dihydro-1H-pyrrol-3-yl)butyl)piperidin-1-ium-4-yl)phenyl)-7-(4-(trifluoromethyl)phenyl)-2-naphthoate from human P2Y14R stably expressed in CHO cells; type: cell-based
P2Y purinoceptor 14 [3] = molecular target: T1, P2Y purinoceptor 14 (Homo sapiens, UniProt Q15391); test: (§1) Displacement of fluorescent tracer 4-(4-(1-(4-(1-(6-(3-carboxylato-4-(3-iminio-3H-xanthen-9-yl)benzamido)hexyl)-4,5-dihydro-1H-pyrrol-3-yl)butyl)piperidin-1-ium-4-yl)phenyl)-7-(4-(trifluoromethyl)phenyl)-2-naphthoate from human P2Y14R stably expressed in CHO cells by flow cytometry; type: cell-based
T1 sequence (Q15391 whole entry): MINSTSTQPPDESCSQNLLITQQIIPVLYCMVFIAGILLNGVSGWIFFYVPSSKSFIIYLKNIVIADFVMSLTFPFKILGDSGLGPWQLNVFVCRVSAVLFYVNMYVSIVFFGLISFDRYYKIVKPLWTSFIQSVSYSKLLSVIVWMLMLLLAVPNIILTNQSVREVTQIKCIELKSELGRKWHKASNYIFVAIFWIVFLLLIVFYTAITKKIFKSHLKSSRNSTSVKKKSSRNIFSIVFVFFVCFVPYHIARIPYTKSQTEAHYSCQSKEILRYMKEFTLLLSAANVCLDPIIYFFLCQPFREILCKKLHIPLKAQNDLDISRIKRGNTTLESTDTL
Method in brief: (§2)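 Whole-cell competitive binding: CHO cells expressing hP2Y14R (or HEK-293 cells expressing mP2Y14R) incubated with AlexaFluor488-labelled antagonist tracer at 20 nM.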

P2Y purinoceptor 14 [4] = molecular target: T1, P2Y purinoceptor 14; test: as §1, with “cells assessed as inhibition constant” for “cells”; type: cell-based; method in brief: as §2
P2Y purinoceptor 14 [5] = molecular target: T2, P2Y purinoceptor 14 (Mus musculus, UniProt Q9ESG6); test: Displacement of fluorescent tracer 4-(4-(1-(4-(1-(6-(3-carboxylato-4-(3-iminio-3H-xanthen-9-yl)benzamido)hexyl)-4,5-dihydro-1H-pyrrol-3-yl)butyl)piperidin-1-ium-4-yl)phenyl)-7-(4-(trifluoromethyl)phenyl)-2-naphthoate from mouse P2Y14R stably expressed in human HEK293 cells by flow cytometry; type: cell-based
T2 sequence (Q9ESG6 whole entry): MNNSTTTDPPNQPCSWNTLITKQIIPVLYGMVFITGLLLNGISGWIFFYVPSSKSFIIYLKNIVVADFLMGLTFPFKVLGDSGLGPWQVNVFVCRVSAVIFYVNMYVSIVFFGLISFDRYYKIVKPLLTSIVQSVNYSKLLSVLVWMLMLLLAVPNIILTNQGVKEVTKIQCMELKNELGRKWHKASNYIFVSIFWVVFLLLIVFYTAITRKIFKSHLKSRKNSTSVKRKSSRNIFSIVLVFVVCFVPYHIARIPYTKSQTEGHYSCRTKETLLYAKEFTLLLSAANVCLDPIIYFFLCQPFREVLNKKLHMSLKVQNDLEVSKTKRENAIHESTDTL
Method in brief: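 Whole-cell competitive binding: CHO cells expressing hP2Y14R (or HEK-293 cells expressing mP2Y14R) incubated with AlexaFluor488-labelled antagonist tracer at 20 nM. […] Ki derived by dividing IC50 by 1.72.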

[6] = molecular target: 5-hydroxytryptamine receptor 1B (Homo sapiens, UniProt P28222); test: Displacement of [3H]-5-CT from human 5-HT1B receptor assessed as inhibition constant by radioligand displacement assay
Histamine H1 receptor = Histamine H1 receptor (Homo sapiens, UniProt P35367); test: Displacement of [3H]-Pyrilamine from human histamine H1 receptor assessed as inhibition constant by radioligand displacement assay
[7] = molecular target: T3, Muscarinic acetylcholine receptor M5 (Homo sapiens, UniProt P08912); test: Displacement of […] from human muscarinic M5 receptor assessed as inhibition constant by radioligand displacement assay
T3 sequence (P08912 whole entry): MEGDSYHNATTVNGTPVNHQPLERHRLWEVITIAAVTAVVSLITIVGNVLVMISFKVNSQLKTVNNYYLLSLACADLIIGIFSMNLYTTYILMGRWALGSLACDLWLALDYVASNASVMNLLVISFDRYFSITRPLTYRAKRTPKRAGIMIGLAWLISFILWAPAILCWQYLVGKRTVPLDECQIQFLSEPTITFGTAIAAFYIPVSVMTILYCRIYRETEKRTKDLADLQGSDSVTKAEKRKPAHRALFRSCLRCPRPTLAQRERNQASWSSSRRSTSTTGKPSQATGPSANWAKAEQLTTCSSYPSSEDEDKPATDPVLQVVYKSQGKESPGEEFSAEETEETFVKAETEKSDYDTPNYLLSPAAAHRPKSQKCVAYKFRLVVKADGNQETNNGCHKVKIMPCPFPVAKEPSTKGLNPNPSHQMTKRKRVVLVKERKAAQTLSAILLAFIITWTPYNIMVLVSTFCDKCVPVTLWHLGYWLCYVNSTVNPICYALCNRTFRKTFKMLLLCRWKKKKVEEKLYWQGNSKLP

[8] = molecular target: T4, Alpha-1B adrenergic receptor (Homo sapiens, UniProt P35368); test: Displacement of [3H]-Prazosin from human adrenergic alpha1B receptor assessed as inhibition constant by radioligand displacement assay
T4 sequence (P35368 whole entry): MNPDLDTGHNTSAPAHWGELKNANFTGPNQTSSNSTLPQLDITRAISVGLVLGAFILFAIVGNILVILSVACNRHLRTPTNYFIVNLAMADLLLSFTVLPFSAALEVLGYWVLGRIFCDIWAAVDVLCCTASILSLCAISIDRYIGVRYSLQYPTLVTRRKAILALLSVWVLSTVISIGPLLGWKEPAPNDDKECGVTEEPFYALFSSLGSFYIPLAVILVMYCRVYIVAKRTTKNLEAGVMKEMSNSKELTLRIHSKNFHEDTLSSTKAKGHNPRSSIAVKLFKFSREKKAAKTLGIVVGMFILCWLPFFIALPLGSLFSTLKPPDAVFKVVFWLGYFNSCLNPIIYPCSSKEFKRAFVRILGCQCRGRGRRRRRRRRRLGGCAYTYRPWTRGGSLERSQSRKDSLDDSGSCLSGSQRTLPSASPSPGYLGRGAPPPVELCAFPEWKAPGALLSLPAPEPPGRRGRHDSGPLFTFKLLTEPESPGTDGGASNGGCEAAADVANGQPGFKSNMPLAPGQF

[9] = molecular target: Beta-3 adrenergic receptor (Homo sapiens, UniProt P13945); test: Displacement of [125I]-Pindolol from human adrenergic beta3 receptor assessed as inhibition constant by radioligand displacement assay
[10] = molecular target: Sigma intracellular receptor 2 (Homo sapiens, UniProt Q5BJF2); test: Displacement of [3H]-DTG from human sigma 2 receptor assessed as inhibition constant by radioligand displacement assay
Mus musculus = test: Antiallodynic activity in CCI surgery neuropathic pain Hsd:ICR mouse model assessed as reversal of mechano-allodynia by measuring paw withdrawal threshold at 10 micromol/kg,po and measured at 1 hrs by von frey test; type: functional, organism-based; conditions: dose 10.0 µmol/kg
Method in brief: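 CCI neuropathic pain in adult male CD-1 mice. Single oral gavage dose of 10 μmol/kg on day 7 post-surgery. Vehicle 5% DMSO + 10% (Kolliphor HS 15:DMSO 5:95) in 0.5% methylcellulose, 0.2 mL. Von Frey paw withdrawal threshold on both hindpaws. Mean ± SD; two-way ANOVA with Dunnett's test.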

[11] = Stability in human plasma assessed as half life at 1 uM and measured at 120 mins by LC-MS/MS analysis; type: ADME, cell-free
[12] = Stability in mouse plasma assessed as half life at 1 uM and measured at 120 mins by LC-MS/MS analysis; type: ADME, cell-free

Sequence of Beta-3 adrenergic receptor (P13945 whole entry): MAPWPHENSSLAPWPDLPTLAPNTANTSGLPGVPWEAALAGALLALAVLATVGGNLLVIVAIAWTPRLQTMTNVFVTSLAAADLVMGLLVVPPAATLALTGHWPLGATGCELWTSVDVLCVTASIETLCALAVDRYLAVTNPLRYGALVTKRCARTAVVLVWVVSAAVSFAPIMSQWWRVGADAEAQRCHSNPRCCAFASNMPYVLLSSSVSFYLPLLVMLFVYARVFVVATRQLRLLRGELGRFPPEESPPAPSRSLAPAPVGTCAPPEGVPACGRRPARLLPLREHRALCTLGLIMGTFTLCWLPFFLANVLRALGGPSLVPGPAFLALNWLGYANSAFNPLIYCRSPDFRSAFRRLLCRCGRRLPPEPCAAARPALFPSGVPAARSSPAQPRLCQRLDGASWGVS
Sequence of Sigma intracellular receptor 2 (Q5BJF2 whole entry): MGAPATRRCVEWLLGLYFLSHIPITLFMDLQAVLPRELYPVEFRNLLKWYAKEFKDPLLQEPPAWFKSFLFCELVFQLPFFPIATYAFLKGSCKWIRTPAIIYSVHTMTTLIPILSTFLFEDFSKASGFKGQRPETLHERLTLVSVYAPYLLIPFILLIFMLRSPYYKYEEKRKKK
Sequence of 5-hydroxytryptamine receptor 1B (P28222 whole entry): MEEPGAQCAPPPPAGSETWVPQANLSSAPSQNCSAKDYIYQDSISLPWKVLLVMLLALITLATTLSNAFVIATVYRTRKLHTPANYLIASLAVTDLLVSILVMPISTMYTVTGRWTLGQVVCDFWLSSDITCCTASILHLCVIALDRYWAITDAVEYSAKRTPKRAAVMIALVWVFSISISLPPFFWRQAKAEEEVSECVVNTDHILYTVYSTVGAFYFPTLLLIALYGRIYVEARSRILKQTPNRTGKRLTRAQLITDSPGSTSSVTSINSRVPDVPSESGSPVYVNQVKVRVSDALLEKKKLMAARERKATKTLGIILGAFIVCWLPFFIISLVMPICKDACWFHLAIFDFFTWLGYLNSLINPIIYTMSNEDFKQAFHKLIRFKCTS
Sequence of Histamine H1 receptor (P35367 whole entry): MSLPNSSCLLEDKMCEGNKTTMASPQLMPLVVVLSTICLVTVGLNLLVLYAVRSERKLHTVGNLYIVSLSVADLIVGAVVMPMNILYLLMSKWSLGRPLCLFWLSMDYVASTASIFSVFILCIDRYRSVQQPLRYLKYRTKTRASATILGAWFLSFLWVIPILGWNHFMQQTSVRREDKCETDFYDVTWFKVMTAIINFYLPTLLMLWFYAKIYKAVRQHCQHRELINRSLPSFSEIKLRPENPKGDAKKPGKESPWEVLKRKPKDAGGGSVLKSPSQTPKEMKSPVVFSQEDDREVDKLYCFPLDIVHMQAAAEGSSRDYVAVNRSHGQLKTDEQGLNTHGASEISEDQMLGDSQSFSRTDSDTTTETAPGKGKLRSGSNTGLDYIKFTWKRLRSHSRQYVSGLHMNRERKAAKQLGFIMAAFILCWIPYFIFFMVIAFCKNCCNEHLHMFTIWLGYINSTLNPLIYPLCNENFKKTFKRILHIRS

Compound	logD at 20 h [1]	IC50 (P2Y purinoceptor 14 [3]) [nM]	Ki (P2Y purinoceptor 14 [4]) [nM]	also measured
O=C(O)c1cc(-c2ccc(C3CCCNCCC3)cc2)c2ccc(-c3ccc(C(F)(F)F)cc3)cc2c1	2.5	18.5	10.8	Ratio IC50 [2]: 0.627; IC50 (P2Y purinoceptor 14 [5]): 11.6 nM
O=C(O)c1cc(-c2ccc(C3CC4(CNC4)C3)cc2)c2ccc(-c3ccc(C(F)(F)F)cc3)cc2c1	1.9	–	27.1	–
O=C(O)c1cc(-c2ccc(C3C[C@H]4CNC[C@@H]4C3)cc2)c2ccc(-c3ccc(C(F)(F)F)cc3)cc2c1 (racemic)	2.4	–	18.6	–
O=C(O)c1cc(-c2ccc(C3=CC4(CNC4)C3)cc2)c2ccc(-c3ccc(C(F)(F)F)cc3)cc2c1	1.9	–	5.63	Ki [6]: 6700 nM; Ratio IC50 [2]: 1.64; Ki (Histamine H1 receptor): 5600 nM; Ki [7]: 5000 nM; Ki [8]: 7300 nM; Ki [9]: 6800 nM; IC50 (P2Y purinoceptor 14 [5]): 15.9 nM; Ki [10]: 2200 nM
O=C(O)c1cc(-c2ccc(C3CCNCC3)cc2)c2ccc(-c3ccc(C(F)(F)F)cc3)cc2c1 [PPTN]	–	–	–	Activity (Mus musculus): Active; half-life at 1 µM [11]: > 720 min; half-life at 1 µM [12]: 1.5 min

Continued, in another order:

logD at 20 h [1]	IC50 (P2Y purinoceptor 14 [3]) [nM]	Ki (P2Y purinoceptor 14 [4]) [nM]	Compound	also measured
1.4	–	38.3	O=C(O)c1cc(-c2ccc(C3CNC3)cc2)c2ccc(-c3ccc(C(F)(F)F)cc3)cc2c1	–
1.6	–	–	O=C(O)c1cc(-c2ccc(C3CCNC3)cc2)c2ccc(-c3ccc(C(F)(F)F)cc3)cc2c1 (racemic)	–
–	424	247	CC(C)(C)OC(=O)NCCCCCCn1cc(CCCCN2CCC(c3ccc(-c4cc(C(=O)O)cc5cc(-c6ccc(C(F)(F)F)cc6)ccc45)cc3)CC2)nn1	–
2.8	524	305	O=C(O)c1cc(-c2ccc([C@@H]3[C@@H]4CNC[C@H]3C4)cc2)c2ccc(-c3ccc(C(F)(F)F)cc3)cc2c1	–
–	4810	2800	CN(C)C(=O)COC(=O)c1cc(-c2ccc([C@]3(O)[C@@H]4CNC[C@H]3C4)cc2)c2ccc(-c3ccc(C(F)(F)F)cc3)cc2c1	–
